Reference: PMC4764508 (Journal of the American Chemical Society, 2015)
Like-named read-outs stand apart in the source and are kept apart here.

Legend:
[1] = cited from earlier work
[2] = test system: carotid artery thrombus (fibrin); assay: MR imaging of carotid artery thrombosis in a rat model, 1.5T; assay type: in vivo
Summary of the method: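 In a rat carotid artery thrombosis model, 3D T1-weighted gradient-echo MRI with arterial inflow suppression was run at 1.5T. Scans were taken before and immediately after injection of 10 μmol/kg probe (40 μmol/kg metal) and repeated over 1 h; N=4 per probe. Thrombus-to-muscle and contralateral vessel-to-muscle CNR were followed over time. Thrombosis was confirmed by H&E histology. Error bars are SEM.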

[3] = Variable temperature 17O NMR: hydration state and water exchange; assay type: physicochemical; conditions: for ΔH^≠: water exchange; for kex^310: water exchange rate at 310 K
Summary of the method: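 Transverse relaxivity of H217O was measured with the Mn complex present across a range of temperatures. The data were fitted to derive water exchange parameters, including kex at 310 K and ΔH, and the Mn-17O hyperfine coupling constant.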

in vivo = conditions: rat
[4] = Mn blood pharmacokinetics and plasma speciation in rats; conditions: rat, HPLC-ICP-MS
[5] = rat, in vivo
T1 relaxivity = assay type: physicochemical; conditions: for Relaxivity r1 in pH 7.4 buffer: pH 7.4 Tris buffer
[6] = Biodistribution in rats by ICP-MS; conditions: rat, in vivo
[7] = Mn2+ thermodynamic stability constants by pH-potentiometry; assay type: physicochemical
Summary of the method: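 The ligand was titrated by pH-potentiometry in the presence of 1 equiv MnCl2 at 25 °C and I = 0.15 M NaCl. KML = [ML]/([M][L]) and KHML = [HML]/([ML][H]). Effective formation constants were derived at pH 7.4. pMn is -log[free Mn] when [M] = [L] = 10 μM.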

[8] = assay type: physicochemical; conditions: 1 mM complex, 25 mM Zn2+, 50 mM pH 6.0 MES buffer, 37 °C, 1.4T
[9] = assay type: physicochemical; conditions: from Kcomp determined using CDTA challenge
Summary of the method: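 The conditional stability constant at pH 7.4 came from direct competition of the Mn complex with CDTA, with species monitored by LC-MS. The effective constant was derived from the competition constant Kcomp. pMn was calculated as -log[free Mn] with [M] = [L] = 10 μM.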

[10] = Protein bound fraction by ultra-filtration; assay type: in vitro ADME, bovine; conditions: 150-300 μM solution
[11] = molecular target: bovine serum albumin (BSA) (Bos taurus, UniProt P02769); assay: Protein bound fraction by ultra-filtration; assay type: in vitro ADME; conditions: 150-300 μM solution
bovine serum albumin (BSA), sequence (P02769 25-607): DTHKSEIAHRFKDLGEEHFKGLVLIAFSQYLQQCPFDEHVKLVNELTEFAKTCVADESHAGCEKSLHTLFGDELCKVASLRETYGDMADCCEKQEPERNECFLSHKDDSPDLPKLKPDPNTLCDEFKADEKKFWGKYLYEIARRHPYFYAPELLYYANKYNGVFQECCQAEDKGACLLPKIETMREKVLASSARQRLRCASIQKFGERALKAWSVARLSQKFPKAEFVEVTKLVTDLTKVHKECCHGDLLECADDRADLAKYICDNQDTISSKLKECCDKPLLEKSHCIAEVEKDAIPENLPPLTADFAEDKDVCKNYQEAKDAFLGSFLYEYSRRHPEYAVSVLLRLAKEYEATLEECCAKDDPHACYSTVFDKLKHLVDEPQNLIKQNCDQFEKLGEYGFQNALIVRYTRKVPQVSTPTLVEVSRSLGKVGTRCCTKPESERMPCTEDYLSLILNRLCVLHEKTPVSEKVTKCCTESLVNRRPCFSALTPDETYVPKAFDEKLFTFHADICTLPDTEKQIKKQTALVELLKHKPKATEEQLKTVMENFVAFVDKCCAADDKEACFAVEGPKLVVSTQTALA

[12] = Dynamic MRI clearance kinetics in mice; assay type: in vivo, balb/C mouse; conditions: 60 μmol/kg i.v., monoexponential fit of nSNR vs time
[13] = Mn tissue content by ICP-MS 24h after injection in mice; assay type: in vivo, mouse
Summary of the method: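 Mice (N=4) received test compound i.v. at 60 μmol/kg. Tissue Mn was measured by ICP-MS at 24 h and compared with endogenous Mn in naive mice (N=4). Results were expressed as nmol/g and as %ID/g. Elevation above baseline was tested at P<0.05.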

[14] = rat, plateau by 35 minutes post injection

O=C([O-])CN1CCN(CC(=O)[O-])CCN(CC(=O)[O-])CCN(CC(=O)[O-])CC1.[Gd+3] [Gd-DOTA]
Relaxivity in plasma [1]: 3.6 mM⁻¹ s⁻¹

CC[C@H](C)[C@H](NC(=O)[C@H](Cc1ccc(O)cc1)NC(=O)[C@@H]1CSSC[C@H](NC(=O)[C@@H](CCC(=O)O)NC(=O)[C@H](Cc2ccc(O)cc2)NC(=O)[C@H](CNC(=O)c2ccc(CN(CC(=O)O)C3CCCCC3N(CC(=O)O)CC(=O)O)nc2)NC(=O)c2ccc(CN(CC(=O)O)C3CCCCC3N(CC(=O)O)CC(=O)O)nc2)C(=O)N2C[C@H](O)C[C@H]2C(=O)N[C@@H](Cc2ccc(O)c(Cl)c2)C(=O)NCC(=O)N[C@@H](CC(C)C)C(=O)N1)C(=O)N[C@@H](CCC(N)=O)C(=O)NCc1ccc(CNC(=O)[C@H](CNC(=O)c2ccc(CN(CC(=O)O)C3CCCCC3N(CC(=O)O)CC(=O)O)nc2)NC(=O)c2ccc(CN(CC(=O)O)C3CCCCC3N(CC(=O)O)CC(=O)O)nc2)cc1 (stereo partly shown) [Mn-FBP]
Thrombus enhancement compared with EP-2104R ([2]; rat model of arterial thrombosis): equivalent thrombus enhancement | Increase of thrombus-to-muscle CNR post injection ([2]; rat, 10 μmol/kg probe): more than 5 fold | Peak CNR vs. muscle, contralateral vessel [2, 14]: 5.6±1.5 | Peak CNR vs. muscle, thrombus [2, 14]: 32.9±4.0 | Hydration state (q) [3]: 1 | Mn-17O hyperfine coupling constant AO/ħ [3]: 2.82±0.040 ×10^7 rad/s | Water exchange rate kex ([3]; 37 °C): 1.1e+08 s⁻¹ | ΔH^≠ [3]: 39.7 kJ/mol | kex^310 [3]: 1.1±0.04 ×10^8 s^-1 | half-life (in vivo): 23.5 ± 13.4 min | Mn dechelation in blood plasma (Mn speciation) [4]: no evidence of Mn dechelation | Total Mn blood clearance t1/2 [5]: 22.6 ± 6.8 min | Molecular relaxivity relative to per Mn values (T1 relaxivity): 4 fold | Relaxivity in human fibrinogen solution compared with buffer (T1 relaxivity; 1.4 T, 37 °C): unchanged | Relaxivity r1 in 4.5% w/v BSA solution (T1 relaxivity; 1.4 T, 37 °C, per Mn): 11.4 mM⁻¹ s⁻¹ | Relaxivity r1 in bovine blood plasma (T1 relaxivity; 1.4 T, 37 °C, per Mn): 10.7 mM⁻¹ s⁻¹ | Relaxivity r1 in human fibrin gel (T1 relaxivity; fibrinogen converted to fibrin gel, 1.4 T, 37 °C, per Mn): 13.5 mM⁻¹ s⁻¹ | Increase in relaxivity in the presence of fibrin (T1 relaxivity; human fibrin gel vs buffer): 60% | Relaxivity r1 in pH 7.4 buffer (T1 relaxivity; 1.4 T, 37 °C, per Mn): 8.5 mM^-1s^-1 | Per Mn relaxivity relative to [Mn(PyC3A)(H2O)]^- (T1 relaxivity; pH 7.4 buffer): 4 fold | Eliminated after 24 hr [6]: > 99% | Mn in muscle at 24h [6]: 0.02±0.02% of the injected dose per gram tissue

O=C(O)CN(CC(=O)O)C1CCCCC1N(CC(=O)O)Cc1ccccn1 (stereo not drawn) [PyC3A, N-picolyl-N,N′,N′-trans-1,2-cyclohexylenediaminetriacetate]
pH by which complexation is complete ([7]; 1 mM each Mn2+ and PyC3A, 0.15M NaCl, 25 °C): 4.5

O=C([O-])CN(CCN(CC(=O)[O-])CC(=O)[O-])CCN(CC(=O)[O-])CC(=O)[O-].[Gd+3] [[Gd(DTPA)(H2O)]^2-]
Pseudo-first order rate constant of transmetallation [8]: 1.41±0.31 × 10^-2 s^-1 | Relaxivity in plasma [1]: 4.1 mM⁻¹ s⁻¹

O.O=C([O-])CN(CC(=O)[O-])C1CCCCC1N(CC(=O)[O-])CC(=O)[O-].[Mn+2] (stereo not shown) [[Mn(CDTA)(H2O)]^2-]
Pseudo-first order rate constant of transmetallation [8]: 1.10±0.01 × 10^-3 s^-1

O.O=C([O-])CN(CC(=O)[O-])C1CCCCC1N(CC(=O)[O-])Cc1ccccn1.[Mn+2] (stereo not shown) [[Mn(PyC3A)(H2O)]^-]
Pseudo-first order rate constant of transmetallation [8]: 6.76±0.03 × 10^-4 s^-1 | logKML ([7]; Mn(II) complex, pH-potentiometry, 25 °C, I = 0.15 M NaCl): 14.14 | logKpH 7.4 (effective formation constant at pH 7.4) ([7]; from potentiometric titration, 25 °C, 0.15 M NaCl): 11.34 | Stability relative to [Mn(DPDP)]^3- at pH 7.4 ([7]; pH 7.4): > 10^5 times | logKpH 7.4 (effective formation constant at pH 7.4) [9]: 11.40 | Hydration state (q) [3]: 1 | Mn-17O hyperfine coupling constant AO/ħ [3]: 2.87±0.080 ×10^7 rad/s | ΔH^≠ [3]: 37.2 kJ/mol | kex^310 [3]: 1.0±0.02 ×10^8 s^-1 | Fraction protein bound in plasma [10]: 1-5% | Fraction protein bound in 4.5% w/v BSA solution [11]: 1-5% | Blood clearance t1/2 [12]: 7.8 ± 3.0 min | Relaxivity r1 in 4.5% w/v BSA solution (T1 relaxivity; 1.4 T, 37 °C, per Mn): 3.4 mM⁻¹ s⁻¹ | Relaxivity r1 in bovine blood plasma (T1 relaxivity; 1.4 T, 37 °C, per Mn): 3.8 mM⁻¹ s⁻¹ | Relaxivity r1 in pH 7.4 buffer (T1 relaxivity; 1.4 T, 37 °C, per Mn): 2.1 mM^-1s^-1 | Elimination by 24h [13]: > 99% | Injected dose remaining in the body at 24 hours [13]: less than 1% | Mn levels in all other tissues at 24h vs naïve mice ([13]; 60 μmol/kg i.v., ICP-MS): not elevated above endogenous basal levels | Mn remaining in liver and kidneys at 24h ([13]; 60 μmol/kg i.v., ICP-MS): < 0.05 %ID/g
